Source: ChEMBL document CHEMBL4411261, “Down-Regulation of the Androgen Receptor by G-Quadruplex Ligands Sensitizes Castration-Resistant Prostate Cancer Cells to Enzalutamide” (J Med Chem, 2018)
The source made the active and inactive calls. The calls are words filed in the database; no cut-off is given here.

Assays:
PC-3 = test: Synergistic cytotoxicity against human PC3 cells assessed as ED75 for Enzalutamide at 0.001 to 0.1 uM after 72 hrs by MTS assay
Quadruplex DNA [1] = test: Stabilization of 5'-FAM/3'-TAMRA labelled AR3 G-quadruplex oligonucleotide (unknown origin) assessed as change in melting temperature t1/2 at 1 uM after 16 hrs in presence of 100 mM K+ by FRET assay; type: nucleic-acid assay
Outline: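 FRET melting: FAM/TAMRA dual-labelled oligos (0.25 μM) folded in 10 mM lithium cacodylate pH 7.4 with 100 mM KCl (95 °C 5 min, cooled 4 h); ligand added at 1 μM final, 16 h room temperature. FAM emission followed 30−95 °C at 1 °C/min; curves normalized 0 to 1, T1/2 at 0.5 fraction.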

Quadruplex DNA [2] = test: Stabilization of AR G-quadruplex oligonucleotide in human 22Rv1 cells assessed as regulation of ERBB2 mRNA expression at IC50 after 48 hrs by RT-PCR analysis; type: cell-based
Outline: (§1)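 Transcripts quantified by TaqMan real-time PCR with RNaseP as normalizer; relative quantity versus untreated cells by the 2−ΔΔCt method. Panel genes measured with a 92-gene cancer-mechanism TaqMan array.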

Quadruplex DNA [3] = test: Stabilization of AR G-quadruplex oligonucleotide in human 22Rv1 cells assessed as down-regulation of KLK3 mRNA expression at IC50 after 6 to 72 hrs by RT-PCR analysis; type: cell-based
Outline: as §1

Quadruplex DNA [4] = test: Stabilization of AR G-quadruplex oligonucleotide in human 22Rv1 cells assessed as down-regulation of CCND1 mRNA expression at IC50 after 48 hrs by RT-PCR analysis; type: cell-based
Outline: as §1

[5] = Stabilization of AGTGAGAGTGAGAGAGAGAGTGAGAGTGAGAGTGA/TCACTCTCACTCTCACTCTCTCTCTCACTCTCACT dsDNA (unknown origin) assessed as assessed as effect on conformational change at 16 uM after 16 hrs in presence of 100 mM K+ by CD spectra analysis
Outline: (§2)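 CD: oligos at 4 μM final in 10 mM lithium cacodylate pH 7.4, 100 mM KCl, annealed 95 °C 5 min then 4 h room temperature; duplex from equimolar strands. Ligand 16 μM final, 16 h room temperature. Spectra 230−320 nm, 5 mm cell, two scans averaged at 20 °C, buffer-subtracted; melting from spectra 20−90 °C in 5 °C steps.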

Quadruplex DNA [6] = test: Stabilization of AR G-quadruplex oligonucleotide in human LNCAP cells assessed as reduction in AR mRNA expression at IC50 after 72 hrs by RT-PCR analysis; type: cell-based
Outline: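 Cells grown in RPMI-1640 with 10% fetal calf serum, 37 °C, 5% CO2, treated at an equitoxic concentration. Transcripts quantified by TaqMan real-time RT-PCR, normalized to RNaseP, expressed as relative quantity versus untreated cells (calibrator) by the 2−ΔΔCt method.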

Quadruplex DNA [7] = test: Stabilization of AR G-quadruplex oligonucleotide in human 22Rv1 cells assessed as reduction in AR-FL protein level at IC50 after 48 hrs by Western immunoblot assay; type: cell-based
Quadruplex DNA [8] = test: Stabilization of AR G-quadruplex oligonucleotide in human 22Rv1 cells assessed as up-regulation of WNT1 mRNA expression at IC50 after 48 hrs by RT-PCR analysis; type: cell-based
Outline: as §1

CWR22R [9] = test: Synergistic cytotoxicity against human 22Rv1 cells expressing full length androgen receptor H875Y point mutant assessed as combination index for reduction in cell viability measured at ED50 Enzalutamide at 0.001 to 0.1 uM after 72 hrs by MTS assay based Chou and Talay's plot analysis; type: functional
Outline: (§3)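 Cells in RPMI-1640 with 10% fetal calf serum were exposed to ligand (0.001−0.1 μM) plus enzalutamide (0.5−50 μM) at a fixed ratio, five concentrations, for 72 h at 37 °C, 5% CO2. Viability read by MTS absorbance at 490 nm after 4 h. Combination index computed at ED50 and ED75 by the Chou–Talalay method.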

DU-145 = test: Effect on JUN mRNA expression in human DU145 cells at IC50 after 48 hrs by RT-PCR analysis; type: functional, cell-based
Outline: as §1

CWR22R [10] = test: Synergistic cytotoxicity against human 22Rv1 cells expressing full length androgen receptor H875Y point mutant assessed as combination index for reduction in cell viability measured at ED75 Enzalutamide at 0.001 to 0.1 uM after 72 hrs by MTS assay based Chou and Talay's plot analysis; type: functional
Outline: as §3

Quadruplex DNA [11] = test: Stabilization of AR G-quadruplex oligonucleotide in human DU145 cells assessed as down-regulation of MAX mRNA expression at IC50 after 48 hrs by RT-PCR analysis; type: cell-based
Outline: as §1

[12] = Stabilization of TTTTTAGTGAGAGTGAGAGAGAGAGTGAGAGTGAGAGTGATTTTTCTGCATATAAGCAGCTGCTTTTTGCC DNA (unknown origin) assessed as inhibition of polymerase progression at G4 site by measuring reduction in full length amplified product using GGCAAAAAGCAGCTGCTTATATGCAG as primer at 12.5 to 200 nM after 30 mins in presence of 5'-end labeled [gamma32P]ATP by phosphorimaging based taq polymerase stop assay
Outline: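 Primer 5′-labeled with [γ-32P]ATP by T4 polynucleotide kinase, 37 °C, 30 min. Labeled primer (72 nM final) annealed to template (36 nM final) in 10 mM lithium cacodylate pH 7.4, with or without 10 mM KCl, by heating at 95 °C for 5 min then slow cooling.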

Quadruplex DNA [13] = test: Stabilization of AR G-quadruplex oligonucleotide in human 22Rv1 cells assessed as inhibition of telomerase activity at IC50 after 48 hrs by TRAP assay; type: cell-based
CWR22R [14] = test: Synergistic cytotoxicity against human 22Rv1 cells expressing full length androgen receptor H875Y point mutant assessed as ED75 for Enzalutamide at 0.001 to 0.1 uM after 72 hrs by MTS assay; type: functional
Outline: as §3

Quadruplex DNA [15] = test: Stabilization of AR G-quadruplex oligonucleotide in human 22Rv1 cells assessed as regulation of AKT1 mRNA expression at IC50 after 48 hrs by RT-PCR analysis; type: cell-based
Outline: as §1

Quadruplex DNA [16] = test: Stabilization of AR1 G-quadruplex oligonucleotide (unknown origin) assessed as melting temperature at 16 uM after 16 hrs in presence of 100 mM K+ by CD spectra analysis (reference value: 74.9 +/- 0.3 degreeC); type: nucleic-acid assay
CWR22R [17] = test: Synergistic cytotoxicity against human 22Rv1 cells expressing full length androgen receptor H875Y point mutant assessed as reduction in cell viability at 0.001 to 0.1 uM after 72 hrs in presence of Enzalutamide by MTS assay based CI-Fa plot analysis; type: functional
Outline: as §3

CWR22R [18] = test: Cytotoxicity against human 22Rv1 cells expressing full length androgen receptor H875Y point mutant assessed as reduction in cell viability after 48 hrs by MTS assay; type: functional, cell-based; settings: 22Rv1, 48 h
Outline: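 Cells kept in RPMI-1640 with 10% fetal calf serum, 37 °C, 5% CO2. Seeded, after 24 h treated with 0.0001, 0.001, 0.01, 0.1, 1 and 10 μM compound (DMSO stocks freshly diluted in medium) for 48 h. MTS added 4 h, absorbance 490 nm; IC50 from curves of % viability inhibition versus DMSO-treated cells against log concentration.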

[19] = Stabilization of AGTGAGAGTGAGAGAGAGAGTGAGAGTGAGAGTGA ssDNA (unknown origin) assessed as effect on conformational change at 16 uM after 16 hrs in presence of 100 mM K+ by CD spectra analysis
Outline: as §2

ΔTm (Quadruplex DNA [1]): 31 °C
Activity [5]: inactive
inhibition [12]: inactive
Tm (Quadruplex DNA [16]): > 90 °C
Activity [19]: inactive
SMILES: CN(C)CCCn1c(=O)c2ccc3c(=O)n(CCCN(C)C)c(=O)c4c5[nH]c6ccccc6[nH]c5c(c1=O)c2c34.Cl.Cl
ED75 (PC-3): 21100 nM
Activity (Quadruplex DNA [2]): Active
Activity (Quadruplex DNA [3]): Active
Activity (Quadruplex DNA [4]): Active
Activity (Quadruplex DNA [6]): inactive
Activity (Quadruplex DNA [7]): Active
Activity (Quadruplex DNA [8]): Active
CI (CWR22R [9]): <1
Activity (DU-145): inactive
CI (CWR22R [10]): <1
Activity (Quadruplex DNA [11]): Active
inhibition (Quadruplex DNA [13]): Active
ED75 (CWR22R [14]): 370 nM
Activity (Quadruplex DNA [15]): Active
CI (CWR22R [17]): <0.5
IC50 (CWR22R [18]): 10 nM
